Experiments:
NSCLC cell line H460 = test: SRB cytotoxicity assay in NSCLC cell line H460; format: cell-based; settings: for cytoselective anti-cancer effects in H460 and H460TaxR cells (in words): single concentration 10 µM, SRB, H460 and H460TaxR versus NHFB
Outline: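 Sulforhodamine B (SRB) viability assay in H460 cells, run alongside drug-resistant H460TaxR and normal human fibroblasts (NHFB). The initial screen used a single test-compound concentration of 10 µM. DMSO served as the negative control, and viability in DMSO was set to 100%. Selected compounds were also tested across a range of doses in H460 and H460TaxR to give dose-dependent cytotoxicity.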

[1] = tested on: normal human fibroblasts (NHFB); test: SRB cytotoxicity assay in normal human fibroblasts; format: cell-based; settings: Fibroblast, read-out: EC50 NHFB
[2] = high throughput aqueous solubility assay; format: physicochemical; settings: for aqueous solubility (in words): comparison within libraries

Compound | cytoselective anti-cancer effects in H460 and H460TaxR cells (in words) (NSCLC cell line H460) | EC50 [1] [µM] | anti-cancer activity (in words) (NSCLC cell line H460; H460 and H460TaxR) | other results
CN(C)c1ccc(/C=C2/SC(=Nc3ccccc3)NC2=O)cc1 [Compound 1] | good cytoselective anti-cancer effects | > 100 | – | –
CCN(CC)c1ccc(/C=C2/SC(Nc3ccccc3)=NC2=O)cc1 [Compound 2] | good cytoselective anti-cancer effects | > 100 | – | –
O=C1N=C(Nc2ccccc2)S/C1=C/c1ccc(N2CCOCC2)cc1 [Compound 3] | – | > 100 | – | –
CN1CCN(c2ccc(/C=C3/SC(Nc4ccccc4)=NC3=O)cc2)CC1 [Compound 4] | good cytoselective anti-cancer effects | – | – | –
O=C1N=C(Nc2ccccc2)S/C1=C/c1ccc(N2CCNCC2)cc1 [Compound 5] | – | > 100 | reduced anticancer activity | aqueous solubility (in words) [2]: largest improvement in aqueous solubility
O=C1N=C(Nc2ccc(O)cc2)S/C1=C/c1ccc(N2CCNCC2)cc1 [Compound 10] | – | – | reduced anticancer activity | aqueous solubility (in words) [2]: largest improvement in aqueous solubility
CN(C)c1ccc(/C=C2/SC(=Nc3ccccc3Cl)NC2=O)cc1 [Compound 11] | good cytoselective anti-cancer effects | – | – | –
CCN(CC)c1ccc(/C=C2/SC(Nc3ccccc3Cl)=NC2=O)cc1 [Compound 12] | good cytoselective anti-cancer effects | – | – | –
Cc1ccccc1/N=C1\NC(=O)/C(=C\c2ccc(N(C)C)cc2)S1 [Compound 21] | good cytoselective anti-cancer effects | – | – | –
CCN(CC)c1ccc(/C=C2/SC(Nc3ccccc3C)=NC2=O)cc1 [Compound 22] | good cytoselective anti-cancer effects | – | – | –
Cc1ccccc1NC1=NC(=O)/C(=C\c2ccc(N3CCNCC3)cc2)S1 [Compound 25] | – | – | reduced anticancer activity | aqueous solubility (in words) [2]: largest improvement in aqueous solubility
CN(C)c1ccc(/C=C2/SC(N(c3ccccc3)c3ccccc3)=NC2=O)cc1 [Compound 26] | – | > 100 | – | –
CCN(CC)c1ccc(/C=C2/SC(N(c3ccccc3)c3ccccc3)=NC2=O)cc1 [Compound 27] | – | > 100 | – | –
CN(C)c1ccc(/C=C2/SC(N(C)c3ccccc3)=NC2=O)cc1 [Compound 31] | potent cytoselective anti-cancer activity | – | – | improvement in aqueous solubility ([2]; compared to compound 1): 5 fold; improvement in anti-cancer activity (EC50) (NSCLC cell line H460; H460 and H460TaxR, compared to compound 1): 10 fold
CCN(CC)c1ccc(/C=C2/SC(N(C)c3ccccc3)=NC2=O)cc1 [Compound 32] | potent cytoselective anti-cancer activity | > 100 | – | aqueous solubility (in words) [2]: did not improve solubility
CN(C1=NC(=O)/C(=C\c2ccc(N3CCOCC3)cc2)S1)c1ccccc1 [Compound 33] | – | > 100 | weak anti-cancer effects | aqueous solubility (in words) [2]: significantly better
CN1CCN(c2ccc(/C=C3/SC(N(C)c4ccccc4)=NC3=O)cc2)CC1 [Compound 34] | – | – | weak anti-cancer effects | –
CN(C1=NC(=O)/C(=C\c2ccc(N3CCNCC3)cc2)S1)c1ccccc1 [Compound 35] | – | – | weak anti-cancer effects | –
